Assay [1] concerns the target T1, Pyruvate kinase PKM (Homo sapiens, UniProt P14618). Put plainly: Inhibition of PKM2 in human PC9 cells assessed as increase in oxygen consumption rate at 0.25 to 1 uM preincubated for 4 hrs followed by glucose/oligomycin/2-DG addition and measured after 1 hr by seahorse XFe96 analyser based assay. It is filed as cell-based. The gist of the method:
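PC-9 cells, 5 × 10^4 per well, seeded 24 h ahead, then treated with DMSO or compound at 0.25, 0.5 or 1 µM for 4 h at 37 °C. Cells held 1 h without CO2 in glycolysis medium. Seahorse glycolysis stress test with serial injections of 10 mM glucose, oligomycin and 50 mM 2-DG; ECAR and OCR recorded together. Six wells per point.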

Assay [2] addresses T1, Pyruvate kinase PKM. Description: Inhibition of N-(4-(3-(3-(Methylamino)-3-oxopropyl)-5-(4'-(prop-2-yn-1-yloxy)-[1,1'-biphenyl]-4-yl)-1H-pyrazol-1-yl)phenyl)propiolamide binding to PKM2 in human PC9 cells at 1 uM preincubated for 1 hr followed by probe addition and measured after 1 hr by Western blot analysis. Format: cell-based. The gist of the method:
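PC-9 cells pretreated with 1 µM compound or DMSO for 1 h, then alkyne probe added at 0.5, 1 or 2 µM for 1 h at 37 °C. Lysates put through Cu-catalysed click with biotin-azide, streptavidin beads 16 h at 4 °C, washes with 0.5% SDS/PBS, 10% SDS-PAGE and PKM2 Western blot.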
For orientation: Immunoblotting shows a protein as a band on a membrane.

Assay [3] deals with NCI-H157. Description: Antiproliferative activity against human NCI-H157 cells expressing wild type EGFR assessed as reduction in cell viability incubated for 24 hrs by MTT assay. It is filed as functional, cell-based. The following applies: NCI-H157, 24 h. An outline of the steps:
(§1)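 Cells seeded at 3,500 per well in 10% FBS and left overnight, then exposed to test agent or vehicle in 5% FBS for 24 h. MTT added for 1 h, then medium swapped for DMSO and absorbance read at 560 nm. Viability given as percent of vehicle-treated control. Run in triplicate.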
Background: Tetrazolium assays rely on reduction of a dye to a coloured formazan, in cell work by metabolically active cells.

Assay [4] relates to PC-9. Description: Antitumor activity against human PC9 cells xenografted in athymic nude mouse assessed as reduction in tumor growth at 10 mg/kg, ip administered once daily for 25 days measured post-last dose by caliper method. Format: functional, organism-based. The gist of the method:
(§2)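 Female nude mice, 6 weeks old, given s.c. 1 × 10^6 PC-9 cells in Matrigel (1:1). From day 7, once-daily i.p. vehicle or 10 mg/kg compound in sterile water with 0.5% methylcellulose and 0.1% Tween-80, n = 8 per group, for 25 days. Tumor volume and body weight followed, tumors weighed at end.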

The subject of assay [5] is PC-9. Put plainly: Down regulation of PKM2 expression in human PC9 cells incubated for 24 hrs by Western blot analysis. Format: functional, cell-based. An outline of the steps: (§3)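 PC-9 cells seeded at 5 × 10^5 cells/mL; after 24 h given 0–1 µM compound or DMSO for 24 h. Lysates run on 10% SDS-PAGE, transferred to nitrocellulose, probed for PKM2, EGFR, p-STAT3, STAT3, p-β-catenin, β-catenin and β-actin with HRP secondaries, ECL detection.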

The target of assay [6] is T1, Pyruvate kinase PKM. Description: Inhibition of PKM2 in human PC9 cells assessed as reduction in beta-catenin expression incubated for 24 hrs by Western blot analysis. It is filed as cell-based. An outline of the steps: as §3
The target of assay [7] is T1, Pyruvate kinase PKM. Put plainly: Binding affinity to recombinant human N-terminal His6-tagged PKM2 expressed in Escherichia coli BL21 (DE3) assessed as Cys326-adduct formation by NanoLC-MS/MS analysis. The gist of the method: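 In-house His-tag PKM2 from E. coli BL21(DE3), purified by Ni-NTA then Superdex 200, treated with compound. Reduced with 30 mM DTT at 37 °C for 1 h, alkylated with 30 mM iodoacetamide for 1 h in the dark, trypsin 1:30 w/w overnight at 37 °C. Digests from 6 experiments pooled, 48 nanoLC-MS/MS runs in data-dependent mode, Orbitrap MS1.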

Assay [8] addresses T1, Pyruvate kinase PKM. Description: Inhibition of PKM2 in human PC9 cells assessed as down regulation of EGFR expression incubated for 24 hrs by Western blot analysis. It is filed as cell-based. The gist of the method: as §3
The test system of assay [9] is PC-9. Put plainly: Antitumor activity against human PC9 cells xenografted in athymic nude mouse assessed as reduction in tumor volume at 10 mg/kg, ip administered once daily for 25 days measured post-last dose. It is filed as functional, organism-based. An outline of the steps: as §2
In general terms: In xenograft studies the graft and the host belong to different species.

The target in assay [10] is T2, Phosphoglycerate kinase 1 (Homo sapiens) (UniProt P00558).
T2 sequence (whole entry): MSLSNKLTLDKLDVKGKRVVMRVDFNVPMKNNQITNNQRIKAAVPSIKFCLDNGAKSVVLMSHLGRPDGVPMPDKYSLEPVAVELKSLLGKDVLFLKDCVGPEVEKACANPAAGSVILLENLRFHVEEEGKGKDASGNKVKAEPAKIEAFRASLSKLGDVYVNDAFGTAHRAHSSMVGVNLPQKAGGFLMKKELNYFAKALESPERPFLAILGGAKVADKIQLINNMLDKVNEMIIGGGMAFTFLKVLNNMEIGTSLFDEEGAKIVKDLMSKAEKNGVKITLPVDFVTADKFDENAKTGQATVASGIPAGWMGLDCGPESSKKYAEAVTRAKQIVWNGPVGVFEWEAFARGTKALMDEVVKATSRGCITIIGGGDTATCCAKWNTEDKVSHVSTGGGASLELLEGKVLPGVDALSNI
Description: Binding affinity to PGK1 in human PC9 cells incubated for 1 hr by ABPP-SILAC assay. It is filed as cell-based. The gist of the method:
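PC-9 cells passaged at least six times in SILAC DMEM with 10% dialyzed FBS plus 100 µg/mL light or 13C/15N-labeled Arg/Lys. Heavy cells got ABPP probe (1 µM) and light cells DMSO, 1 h at 37 °C. Cells mixed 1:1, sonicated, spun at 100,000g, protein normalized to 1 mg/mL. Click biotin-azide, streptavidin bead pulldown 16 h at 4 °C, SDS-PAGE, on-bead trypsin digestion, LC-MS/MS.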

The target in assay [11] is T1, Pyruvate kinase PKM. Put plainly: Inhibition of PKM2 in human PC9 cells assessed as reduction in STAT3 phosphorylation incubated for 24 hrs by Western blot analysis. It is filed as cell-based. An outline of the steps:
as §3

Assay [12] has as its system MDA-MB-231. Description: Antiproliferative activity against human MDA-MB-231 cells assessed as reduction in cell viability incubated for 24 hrs by MTT assay. Format: functional, cell-based. The following applies: MDA-MB-231, 24 h. An outline of the steps: as §1
In assay [13] the test system is MCF7. Description: Antiproliferative activity against human MCF7 cells assessed as reduction in cell viability incubated for 24 hrs by MTT assay. Format: functional, cell-based. The following applies: MCF7, 24 h. The gist of the method:
as §1

Structures are written as SMILES. The source made the active and inactive calls. No cut-off for these calls is given here.

T1 sequence (P14618 2-531 limits assumed): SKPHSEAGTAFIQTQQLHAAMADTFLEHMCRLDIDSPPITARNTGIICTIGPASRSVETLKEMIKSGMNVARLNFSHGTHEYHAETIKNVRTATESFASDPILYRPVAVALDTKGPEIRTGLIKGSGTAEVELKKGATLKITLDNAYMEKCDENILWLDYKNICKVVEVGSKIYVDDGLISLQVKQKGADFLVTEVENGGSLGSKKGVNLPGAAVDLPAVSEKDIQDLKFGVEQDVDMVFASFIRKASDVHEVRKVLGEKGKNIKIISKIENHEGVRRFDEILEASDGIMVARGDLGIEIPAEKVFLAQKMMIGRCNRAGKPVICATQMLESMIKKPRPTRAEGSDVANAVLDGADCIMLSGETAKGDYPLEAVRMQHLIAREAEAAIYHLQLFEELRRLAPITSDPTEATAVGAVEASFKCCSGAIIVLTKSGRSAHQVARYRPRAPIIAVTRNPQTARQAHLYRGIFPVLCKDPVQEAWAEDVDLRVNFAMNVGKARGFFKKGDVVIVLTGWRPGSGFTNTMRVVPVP

As usually defined, the IC50 is the concentration at which inhibition is half-maximal. Take `C#CC(=O)Nc1ccc(-n2nc(CCC(=O)NC)cc2-c2ccc(-c3ccc(C(F)(F)F)cc3)cc2)cc1`: the inhibition result in assay [1] and in [2] was “Active” each time. For the same compound, the half-inhibitory concentration (IC50) is above 2 µM in assay [3], 0.1 µM in assay [12] and 1 µM in assay [13]. Besides, the outcome in assay [4], in [7], in assay [9] and in assay [10] was Active. The Activity entry in assay [5] was “Dose-dependent effect”. For the same compound, the inhibition entry in [6], in assay [8] and in assay [11] was “Dose-dependent effect” throughout.

These data come from ChEMBL document CHEMBL4414568, “Development of Novel Irreversible Pyruvate Kinase M2 Inhibitors” (J Med Chem, 2019).
